Activity calls are given as the source filed them.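 Rule for the calls: active = peak inhibition of the KCNQ2 potassium channel above 30% at some tested dose, plus a fitted dose response curve; inactive = no inhibition at any dose, or no curve.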
These molecules were tested against Potassium voltage-gated channel subfamily KQT member 2 (Rattus norvegicus) (UniProt O88943) (assay: rat KCNQ2 channel inhibition, SAR follow-up, selectivity assay for KCNK9 inhibitor project, cell-based, FluxOR thallium flux, CRC set 3 (AID 588798)). Conditions: KCNQ2-expressing cells, FluxOR thallium flux fluorescence.
Potassium voltage-gated channel subfamily KQT member 2 (Rattus norvegicus), sequence (O88943 whole entry, looked up): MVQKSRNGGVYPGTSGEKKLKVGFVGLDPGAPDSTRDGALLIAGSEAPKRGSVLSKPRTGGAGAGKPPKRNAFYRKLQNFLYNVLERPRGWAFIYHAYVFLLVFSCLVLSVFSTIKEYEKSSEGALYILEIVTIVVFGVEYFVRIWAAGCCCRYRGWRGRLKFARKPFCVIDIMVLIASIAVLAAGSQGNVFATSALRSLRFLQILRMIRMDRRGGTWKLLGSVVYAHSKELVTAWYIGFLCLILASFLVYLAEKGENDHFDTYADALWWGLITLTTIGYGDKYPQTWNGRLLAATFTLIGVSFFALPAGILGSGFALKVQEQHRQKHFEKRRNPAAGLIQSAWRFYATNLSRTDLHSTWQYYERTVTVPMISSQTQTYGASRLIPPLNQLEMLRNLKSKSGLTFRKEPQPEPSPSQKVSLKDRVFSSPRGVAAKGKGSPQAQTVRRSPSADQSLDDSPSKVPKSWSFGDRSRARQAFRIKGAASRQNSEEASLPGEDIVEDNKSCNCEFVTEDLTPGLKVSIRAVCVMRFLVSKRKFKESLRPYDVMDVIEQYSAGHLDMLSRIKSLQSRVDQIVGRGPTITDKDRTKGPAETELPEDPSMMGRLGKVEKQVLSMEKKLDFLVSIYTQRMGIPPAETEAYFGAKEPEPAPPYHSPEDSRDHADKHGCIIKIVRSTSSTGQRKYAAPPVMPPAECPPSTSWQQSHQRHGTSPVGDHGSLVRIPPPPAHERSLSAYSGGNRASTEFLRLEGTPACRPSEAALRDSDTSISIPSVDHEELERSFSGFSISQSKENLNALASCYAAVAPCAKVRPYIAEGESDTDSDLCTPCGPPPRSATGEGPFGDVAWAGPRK
Outline: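 Schedule: 90 min dye load, 20 min compound exposure, room temperature. Assay system: KCNQ2-expressing CHO cells. Replication: duplicate or more. Compound dosing: concentration-response series. Evaluation: normalised fluorescence change ratio and IC50. Detection: kinetic thallium-flux fluorescence with FluxOR dye, 10 s baseline, 110 s post-stimulus.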

| Compound | IC50 [µM] |
| --- | --- |
| CC(C1CC2CCC1C2)n1c(SCc2ccccc2)nnc1-c1ccco1 (stereo not drawn) | 18 |

Same assay, conditions: KCNQ2-expressing cells, FluxOR thallium flux fluorescence; at 30 µM (top of the series)

| Compound | thallium flux ratio, lower = inhibition |
| --- | --- |
| CC(C1CC2CCC1C2)n1c(SC(F)F)nnc1-c1ccco1 (stereo not drawn) | inactive |
| CC(C1CC2CCC1C2)n1c(-c2cccc(N(C)C)c2)n[nH]c1=S (stereo not drawn) | inactive |
| COc1ccccc1C(=O)Nc1cc(NC(=O)c2ccccc2C(C)C)ccc1F | inactive |
| COc1ccccc1C(=O)Nc1cccc(NC(=O)c2cccc3ccccc23)c1 | inactive |
| CC(C1CC2CCC1C2)n1c(SCC#N)nnc1-c1cccs1 (stereo not drawn) | inactive |
| COc1cccc(-c2n[nH]c(=S)n2C(C)C2CC3CCC2C3)c1OC (stereo not drawn) | inactive |
| CC(C)Oc1ccccc1C(=O)Nc1cccc(NC(=O)c2ccccc2OC(F)(F)F)c1 | inactive |
| COc1ccc(CCSc2nnc(-c3ccco3)n2C(C)C2CC3CCC2C3)cc1OC (stereo not drawn) | inactive |
| CC(C1CC2CCC1C2)n1c(-c2ccco2)n[nH]c1=S (stereo not drawn) | inactive |
| CC(C1CC2CCC1C2)n1cnnc1-c1ccco1 (stereo not drawn) | inactive |
| CC(C1CC2CCC1C2)n1c(-c2ccco2)nnc1C(F)(F)F (stereo not drawn) | inactive |
| CC(C1CC2CCC1C2)n1c(-c2ccccn2)n[nH]c1=S (stereo not drawn) | inactive |
| COc1cccc(-c2nnc(S(C)(=O)=O)n2C(C)C2CC3CCC2C3)c1 (stereo not drawn) | inactive |
| CC(NC(=O)c1ccco1)C1CC2CCC1C2 (stereo not drawn) | inactive |
| COc1ccc(C(=O)CSc2nnc(-c3ccco3)n2C(C)C2CC3CCC2C3)cc1OC (stereo not drawn) | inactive |
| CC(C1CC2CCC1C2)n1c(SCC(=O)c2ccccc2)nnc1-c1ccco1 (stereo not drawn) | inactive |
| CC(C1CC2CCC1C2)n1c(-c2cccnc2)n[nH]c1=S (stereo not drawn) | inactive |
| S=c1[nH]nc(-c2ccco2)n1C1CC2CCC1C2 (stereo not drawn) | inactive |
| COc1cc(OC)cc(-c2n[nH]c(=S)n2C(C)C2CC3CCC2C3)c1 (stereo not drawn) | inactive |
| S=c1[nH]nc(-c2ccco2)n1CC1CC2CCC1C2 (stereo not drawn) | inactive |
| COc1ccc(C(=O)CSc2nnc(-c3ccco3)n2C(C)C2CC3CCC2C3)cc1 (stereo not drawn) | inactive |

| Compound | thallium flux ratio, lower = inhibition |
| --- | --- |
| C[C@@H](C1CCCCC1)n1c(-c2ccco2)n[nH]c1=S | inactive |
| CC(C1CCCCC1)n1c(-c2ccco2)n[nH]c1=S (stereo not drawn) | inactive |
| CC(C1CC2CCC1C2)n1c(-c2ccncc2)n[nH]c1=S (stereo not drawn) | inactive |
| CC(C1CC2CCC1C2)n1c(SCC(=O)c2ccc(Cl)c(Cl)c2)nnc1-c1ccco1 (stereo not drawn) | inactive |
| CC(CC1CC2CCC1C2)n1c(-c2ccco2)n[nH]c1=S (stereo not drawn) | inactive |
| CC(C1CC2CCC1C2)n1c(-c2ccccc2F)n[nH]c1=S (stereo not drawn) | inactive |
| CC(C1CC2CCC1C2)n1c(-c2cccn2C)n[nH]c1=S (stereo not drawn) | inactive |
| CSc1nnc(-c2ccco2)n1C(C)C1CC2CCC1C2 (stereo not drawn) | inactive |
| CC(C1CC2CCC1C2)n1c(-c2cccc(F)c2)n[nH]c1=S (stereo not drawn) | inactive |
| CC(CCC1CCCC1)n1c(-c2ccco2)n[nH]c1=S (stereo not drawn) | inactive |
| COc1cccc(Cc2n[nH]c(=S)n2C(C)C2CC3CCC2C3)c1 (stereo not drawn) | inactive |
| CC(C1CC2CCC1C2)N(C)C(=O)c1ccco1 (stereo not drawn) | inactive |
| CC(C1C2CCC1CC2)n1c(-c2ccco2)n[nH]c1=S (stereo not drawn) | inactive |
| CC(C1CC2CCC1C2)n1c(-c2cccs2)n[nH]c1=S (stereo not drawn) | inactive |
| CC(C1CC2CCC1C2)n1c(-c2ccc(N(C)C)cc2)n[nH]c1=S (stereo not drawn) | inactive |
| CC(C1CC2CCC1C2)n1c(SCC(=O)c2ccc3c(c2)OCO3)nnc1-c1ccco1 (stereo not drawn) | inactive |
| CC(C)c1ccccc1C(=O)Nc1cccc(NC(=O)c2ccccc2OC(F)(F)F)c1 | inactive |
| COc1cccc(C(=O)CSc2nnc(-c3ccco3)n2C(C)C2CC3CCC2C3)c1 (stereo not drawn) | inactive |
| CC(c1cccc2ccccc12)n1c(-c2ccco2)n[nH]c1=S (stereo not drawn) | inactive |
| CC(C1CC2CCC1C2)n1c(-c2ccco2)n[nH]c1=O (stereo not drawn) | inactive |
| C[C@H](C1CCCCC1)n1c(-c2ccco2)n[nH]c1=S | inactive |

— PubChem BioAssay AID588798 (Johns Hopkins Ion Channel Center, 2011)
